What was measured:
Pseudomonas aeruginosa [1] = test: In vitro activity against Pseudomonas aeruginosa (K799/WT).; format: functional
How it was run: (§1)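 MIC determined by agar dilution on brain-heart infusion agar under aerobic conditions.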

Escherichia coli [2] = test: In vitro activity against Escherichia coli (KNK437); format: functional
How it was run: (§2)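 MIC for aerobic bacteria, measured on brain-heart infusion agar.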

Klebsiella pneumoniae = test: In vitro activity against Klebsiella pneumoniae (ATCC 8045).; format: functional; how it was run: as §1
Escherichia coli [3] = test: In vitro activity against Escherichia coli Juhl; format: functional; how it was run: as §2
Mus musculus [4] = test: In vivo activity against Escherichia coli Juhl(100X LD50), when administered po( each compound tested at 3 doses with 10 animals); format: functional
How it was run: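 Mice were challenged intraperitoneally with the organism. The compound was given orally as a total dose split into equal portions at 1 and 5 h post-infection. Three doses were used, with 10 animals per dose.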

Staphylococcus aureus [5] = test: In vitro activity against Staphylococcus aureus(CMX 553); format: functional; how it was run: as §1
Staphylococcus aureus [6] = test: In vitro activity against Staphylococcus aureus(45 RAR2); format: functional; how it was run: as §1
Staphylococcus aureus [7] = test: In vitro activity against Staphylococcus aureus(CMX 686B); format: functional; how it was run: as §1
Providencia stuartii = test: In vitro activity against Providencia stuartii (CMX 640); format: functional; how it was run: as §1
Pseudomonas aeruginosa [8] = test: In vitro activity against Pseudomonas aeruginosa (BMH10); format: functional; how it was run: as §1
Streptococcus pyogenes [9] = test: In vitro activity against Streptococcus pyogenes (2548 INDUC).; format: functional; how it was run: as §1
Mus musculus [10] = test: In vivo activity against Escherichia coli Juhl(100X LD50), when administered sc( each compound tested at 3 doses with 10 animals); format: functional
How it was run: (§3)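 Mice were challenged intraperitoneally with the organism. The compound was given subcutaneously as a total dose split into equal portions at 1 and 5 h post-infection. Three doses were used, with 10 animals per dose.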

Mus musculus [11] = test: In vivo activity against Pseudomonas aeruginosa A5007 (100X LD50), administered sc ( each compound tested at 3 doses with 10 animals); format: functional; how it was run: as §3
Enterococcus faecium = test: In vitro activity against Enterococcus faecium (ATCC 8043).; format: functional; how it was run: as §1
Mus musculus [12] = test: In vivo activity against Pseudomonas aeruginosa A5007 (100X LD50), administered sc( each compound tested at 3 doses with 10 animals); format: functional; how it was run: as §3
Streptococcus pyogenes [13] = test: In vitro activity against Streptococcus pyogenes(930 CONST).; format: functional; how it was run: as §1
Pseudomonas aeruginosa [14] = test: In vitro activity against Pseudomonas aeruginosa (A5007).; format: functional; how it was run: as §1
Escherichia coli [15] = test: In vitro activity against Escherichia coli (H560); format: functional; how it was run: as §2
Escherichia coli [16] = test: In vitro activity against Escherichia coli (SS).; format: functional; how it was run: as §2
Staphylococcus aureus [17] = test: In vitro activity against Staphylococcus aureus(45); format: functional; how it was run: as §1
Burkholderia cepacia = test: In vitro activity against Pseudomonas cepacia (296I); format: functional; how it was run: as §1
Staphylococcus aureus [18] = test: In vitro activity against Staphylococcus aureus (A5177); format: functional; how it was run: as §1
[19] = Solubility in aqueous media 0.15 N sulfate, pH 5.4; format: physicochemical; conditions: read-out: S
Staphylococcus aureus [20] = test: In vitro activity against Staphylococcus aureus(ATCC 6538P); format: functional; how it was run: as §1
[21] = system: Staphylococcus epidermidis; test: In vitro activity against Staphylococcus epidermidis (3519); format: functional; how it was run: as §1
[22] = Solubility in aqueous media urine, pH 6.3; format: physicochemical; conditions: read-out: S
Acinetobacter sp. = test: In vitro activity against Acinetobacter sp.(CMX 669).; format: functional; how it was run: as §1
[23] = Solubility in aqueous media 0.15 N phosphate, pH 5.6; format: physicochemical; conditions: read-out: S
[24] = Solubility in aqueous media urine, pH 5.7; format: physicochemical; conditions: read-out: S
Streptococcus agalactiae = test: In vitro activity against Streptococcus agalactiae (CMX 508).; format: functional; how it was run: as §1
Escherichia coli [25] = test: In vitro activity against Escherichia coli (DC-2); format: functional; how it was run: as §2
[26] = Solubility in aqueous media urine, pH 7.0; format: physicochemical; conditions: read-out: S
Micrococcus luteus [27] = test: In vitro activity against Micrococcus luteus (ATCC 9341); format: functional; how it was run: as §1
[28] = Solubility in aqueous media 0.15Nacetate, pH 6.1; format: physicochemical; conditions: 0.15 N acetate, read-out: S
[29] = Solubility in aqueous media urine, pH 5.1; format: physicochemical; conditions: read-out: S
Micrococcus luteus [30] = test: In vitro activity against Micrococcus luteus (ATCC 4698); format: functional; how it was run: as §1
Streptococcus equinus = test: In vitro activity against Streptococcus bovis (A5169).; format: functional; how it was run: as §1
Staphylococcus aureus [31] = test: In vitro activity against Staphylococcus aureus(CMX 503A); format: functional; how it was run: as §1
[32] = Solubility in aqueous media 0.1 N chloride, pH 6.5; format: physicochemical; conditions: read-out: S
Streptococcus pyogenes [33] = test: In vitro activity against Streptococcus pyogenes (EES61); format: functional; how it was run: as §1
Klebsiella aerogenes = test: In vitro activity againsT Enterobacter aerogenes (ATCC 13048).; format: functional; how it was run: as §1
[34] = Solubility in aqueous media Ringer's buffer,pH7.4; format: physicochemical; conditions: pH 7.4

Question: Which MIC (Pseudomonas aeruginosa [1]) does the source give for `Cl.NC1CCN(c2nc3c(cc2F)c(=O)c(C(=O)O)cn3-c2ccc(F)cc2F)C1` (configuration not stated) here?
Answer: Its MIC is 0.1 µg/mL.

Question: And the MIC (Escherichia coli [2])?
Answer: The MIC was 0.02 µg/mL.

Question: What about the MIC (Klebsiella pneumoniae) of the same compound?
Answer: Its MIC is 0.02 µg/mL.

Question: What about the MIC (Escherichia coli [3]) of the same compound?
Answer: Its MIC is 0.02 µg/mL.

Question: What about the ED50 (Mus musculus [4]) of the same compound?
Answer: The ED50 was 1.2 mg/kg.

Question: What about the MIC (Staphylococcus aureus [5]) of the same compound?
Answer: Its MIC is 0.05 µg/mL.

Question: And the MIC (Staphylococcus aureus [6])?
Answer: Its MIC is 0.1 µg/mL.

Question: What about the MIC (Staphylococcus aureus [7]) of the same compound?
Answer: Its MIC is 0.05 µg/mL.

Question: And the MIC (Providencia stuartii)?
Answer: Its MIC is 1.56 µg/mL.

Question: What about the MIC (Pseudomonas aeruginosa [8]) of the same compound?
Answer: Its MIC is 0.1 µg/mL.

Question: What about the MIC (Streptococcus pyogenes [9]) of the same compound?
Answer: Its MIC is 0.2 µg/mL.

Question: What about the ED50 (Mus musculus [10]) of the same compound?
Answer: Its ED50 is 0.2 mg/kg.

Question: And the ED50 (Mus musculus [11])?
Answer: Its ED50 is 0.4 mg/kg.

Question: What about the MIC (Enterococcus faecium) of the same compound?
Answer: The MIC was 0.2 µg/mL.

Question: What about the ED50 (Mus musculus [12]) of the same compound?
Answer: The ED50 was over 25 mg/kg.

Question: And the MIC (Streptococcus pyogenes [13])?
Answer: Its MIC is 0.2 µg/mL.

Question: And the MIC (Pseudomonas aeruginosa [14])?
Answer: The MIC was 0.2 µg/mL.

Question: What about the MIC (Escherichia coli [15]) of the same compound?
Answer: The MIC was 0.02 µg/mL.

Question: And the MIC (Escherichia coli [16])?
Answer: Its MIC is 0.01 µg/mL.

Question: What about the MIC (Staphylococcus aureus [17]) of the same compound?
Answer: Its MIC is 0.1 µg/mL.

Question: What about the MIC (Burkholderia cepacia) of the same compound?
Answer: The MIC was 6.2 µg/mL.

Question: And the MIC (Staphylococcus aureus [18])?
Answer: The MIC was 0.05 µg/mL.

Question: What about the solubility [19] of the same compound?
Answer: Its solubility is 6.5 µg/mL.

Question: What about the MIC (Staphylococcus aureus [20]) of the same compound?
Answer: The MIC was 0.02 µg/mL.

Question: What about the MIC [21] of the same compound?
Answer: The MIC was 0.05 µg/mL.

Question: And the solubility [22]?
Answer: The solubility was 12.7 µg/mL.

Question: What about the MIC (Acinetobacter sp.) of the same compound?
Answer: Its MIC is 0.05 µg/mL.

Question: And the solubility [23]?
Answer: Its solubility is 1.8 µg/mL.

Question: And the solubility [24]?
Answer: The solubility was 16.3 µg/mL.

Question: And the MIC (Streptococcus agalactiae)?
Answer: Its MIC is 0.39 µg/mL.

Question: And the MIC (Escherichia coli [25])?
Answer: Its MIC is 0.2 µg/mL.

Question: What about the solubility [26] of the same compound?
Answer: The solubility was 12.2 µg/mL.

Question: What about the MIC (Micrococcus luteus [27]) of the same compound?
Answer: The MIC was 1.56 µg/mL.

Question: What about the solubility [28] of the same compound?
Answer: Its solubility is 1.7 µg/mL.

Question: And the solubility [29]?
Answer: Its solubility is 23.5 µg/mL.

Question: What about the MIC (Micrococcus luteus [30]) of the same compound?
Answer: Its MIC is 0.78 µg/mL.

Question: And the MIC (Streptococcus equinus)?
Answer: The MIC was 0.2 µg/mL.

Question: And the MIC (Staphylococcus aureus [31])?
Answer: Its MIC is 0.05 µg/mL.

Question: What about the solubility [32] of the same compound?
Answer: The solubility was 1.2 µg/mL.

Question: And the MIC (Streptococcus pyogenes [33])?
Answer: Its MIC is 0.2 µg/mL.

Question: What about the MIC (Klebsiella aerogenes) of the same compound?
Answer: The MIC was 0.1 µg/mL.

Question: What about the solubility [34] of the same compound?
Answer: The solubility was 8 µg/mL.

From ChEMBL document CHEMBL1124180, “Asymmetric synthesis and properties of the enantiomers of the antibacterial agent 7-(3-aminopyrrolidin-1-yl)-1-(2,4-difluorophenyl)-1,4-dihydro-6- fluoro-4-oxo-1,8-naphthyridine-3-carboxylic acid hydrochloride” (J Med Chem, 1988)
